Active and inactive are the calls of the source. The rule behind the calls is not given here.
What was measured:
[1] = test system: BaF3; assay: Inhibition of EGFR-T790M/del19 mutant in mouse BaF3 cells assessed as inhibition of EGFR phosphorylation at 10 to 1000 nM incubated for 6 hrs by Western blotting analysis; assay type: cell-based; settings: dose 10-1000 nM
Summary of the method: (§1)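 Ba/F3 cells carrying the stated EGFR mutant were made IL-3-independent after 1 week of 7 µM blasticidin selection. They were grown in low-glucose DMEM with 10% FBS and exposed to inhibitor for 6 h. Cells were washed in cold PBS, lysed in SDS buffer (100 mM Tris, 1% SDS, 10% glycerol) and boiled 5 min. Protein was measured by BCA, run on SDS-PAGE, transferred to PVDF, blocked in 5% BSA or milk/TBS-T, and immunoblotted.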

[2] = test system: BaF3; assay: Inhibition of EGFR-del19 mutant in mouse BaF3 cells assessed as inhibition of Akt phosphorylation at 10 to 1000 nM incubated for 6 hrs by Western blotting analysis; assay type: cell-based; settings: dose 10-1000 nM; summary of the method: as §1
[3] = test system: NCI-H460; assay: Anticancer activity against KRAS-mutated human NCI-H460 cells assessed as reduction in cell viability at 1 to 10000 nM incubated for 72 hrs by CellTiter-Glo assay; assay type: functional, cell-based; settings: dose 1-10000 nM
[4] = test system: BaF3; assay: Inhibition of EGFR-C797S/T790M/L858R mutant in mouse BaF3 cells assessed as inhibition of S6 phosphorylation at 10 to 1000 nM incubated for 6 hrs by Western blotting analysis; assay type: cell-based; settings: dose 10-1000 nM
Summary of the method: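 Ba/F3 cells expressing EGFR-L858R-series mutants treated with inhibitors for 6 h. SDS lysates quantified by BCA, run on SDS-PAGE and blotted to PVDF. Probed for phospho-EGFR (Tyr1068), total EGFR and downstream phospho-proteins.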

[5] = test system: PC-9; assay: Inhibition of EGFR T790M/del19 mutant in human PC-9 cells assessed as reduction in Akt phosphorylation at 10 to 1000 nM by Western blotting analysis; assay type: cell-based; settings: dose 10-1000 nM
[6] = test system: PC-9; assay: Inhibition of EGFR T790M/del19 mutant in human PC-9 cells assessed as reduction in S6 phosphorylation at 10 to 1000 nM by Western blotting analysis; assay type: cell-based; settings: dose 10-1000 nM
[7] = test system: PC-9; assay type: functional, organism-based; settings: Homo sapiens, dose 75.0 mg/kg, route po, time 15.0 day
[8] = test system: PC-9; assay: Anti-tumor activity against EGFR T790M/del19 mutant expressing gefitinib-resistant human PC-9 cells xenografted in Balb-c nu/nu mouse assessed as growth inhibition at 75 mg/kg, po administered for 42 days; assay type: functional, organism-based; settings: time 42.0 day
[9] = test system: PC-9; assay: Anti-tumor activity against human PC-9 cells expressing EGFR-C797S/T790M/del19 mutant xenografted in Balb-c nu/nu mouse assessed as prolonged survival at 75 mg/kg, po administered for 60 days and measured twice weekly in presence of cetuximab; assay type: functional, organism-based; settings: time 60.0 day
Summary of the method: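 PC9 EGFR-C797S/T790M/del19 xenografts in Balb-c nu/nu mice, randomized at ~200 mm³. […] Tumour volume 0.5×length×width² and body weight measured twice weekly. Survival shown by Kaplan-Meier curve. N = 6. Mann-Whitney U test on tumour volume at day 23.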

[10] = test system: PC-9; assay: Anti-tumor activity against human PC-9 cells expressing EGFR-C797S/T790M/del19 mutant xenografted in Balb-c nu/nu mouse assessed as prolonged survival at 75 mg/kg, po administered for 60 days and measured twice weekly in presence of panitumumab; assay type: functional, organism-based; settings: time 60.0 day
Summary of the method: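 PC9 EGFR-C797S/T790M/del19 xenografts in Balb-c nu/nu mice, randomized at ~200 mm³. […] Tumour volume 0.5×length×width² measured twice weekly. Survival by Kaplan-Meier. N = 6. Mann-Whitney U test at days 16 and 23.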

[11] = Toxicity against SCID-beige mouse xenografted with human MGH121 cells expressing EGFR-C797S/T790M/del19 mutant assessed as change in body weight at 75 mg/kg, po administered for 40 days and measured twice weekly; assay type: organism-based; settings: in vivo, 960 h, time 40 day
Summary of the method: (§2)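 SCID-beige mice with subcutaneous MGH121-res2 implants were randomized to vehicle or treatment at a mean tumour volume of ~200 mm³. […] Body weight was measured twice weekly, N=6 per group.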

[12] = Toxicity against SCID-beige mouse xenografted with human MGH121 cells expressing EGFR-C797S/T790M/del19 mutant assessed as change in body weight at 75 mg/kg, po administered for 40 days and measured twice weekly in presence of cetuximab; assay type: organism-based; settings: in vivo, 960 h, time 40 day; summary of the method: as §2
[13] = Toxicity against Balb-c nu/nu mouse xenografted with human PC-9 cells expressing EGFR-C797S/T790M/del19 mutant assessed as change in body weight at 75 mg/kg, po administered for 60 days and measured twice weekly in presence of panitumumab; assay type: organism-based; settings: in vivo, 1440 h, time 60 day
Summary of the method: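 Mice bearing subcutaneous PC9 triple-mutant tumours in Balb-c nu/nu hosts were randomized at ~200 mm³. […] Body weights were taken twice weekly, N=6 per group.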

[14] = test system: BaF3; settings: Mus musculus, dose 10-1000 nM, time 6.0 hrs
[15] = test system: BaF3; settings: Mus musculus, dose 10-1000 nM, time 6.0 hrs; remark: listed apart in the source
[16] = test system: Epidermal growth factor receptor (Homo sapiens), P00533 [UNDEFINED MUTATION]; settings: PC-9, dose 10-1000 nM
[17] = test system: Epidermal growth factor receptor (Homo sapiens), P00533 [UNDEFINED MUTATION]; settings: PC-9, dose 10-1000 nM; remark: listed apart in the source
[18] = test system: Epidermal growth factor receptor (Homo sapiens), P00533 [UNDEFINED MUTATION]; settings: MGH121, dose 10-1000 nM
[19] = test system: Epidermal growth factor receptor (Homo sapiens), P00533 [UNDEFINED MUTATION]; settings: PC-9, dose 10-1000 nM; remark: listed apart in the source
[20] = test system: PC-9; settings: Homo sapiens, dose 75.0 mg/kg, route po, time 15.0 day
[21] = test system: PC-9; settings: Homo sapiens, dose 75.0 mg/kg, route po, time 15.0 day; remark: listed apart in the source
[22] = test system: PC-9; settings: Homo sapiens, dose 75.0 mg/kg, route po, time 15.0 day; remark: listed apart in the source
[23] = test system: BaF3; settings: Mus musculus, dose 30-1000 nM, time 6.0 hrs
[24] = test system: Epidermal growth factor receptor (Homo sapiens), P00533 [UNDEFINED MUTATION]; settings: PC-9, dose 500.0 nM, time 6-48 hrs, TDE = time-dependent effect
[25] = test system: Epidermal growth factor receptor (Homo sapiens), P00533 [UNDEFINED MUTATION]; settings: MGH121, dose 500.0 nM, time 48.0 hrs
[26] = test system: Epidermal growth factor receptor (Homo sapiens), P00533 [UNDEFINED MUTATION]; settings: MGH121, dose 500.0 nM, time 48.0 hrs; remark: listed apart in the source

Sequence of Epidermal growth factor receptor (Homo sapiens), P00533 [UNDEFINED MUTATION] (P00533 whole entry, looked up, change not shown): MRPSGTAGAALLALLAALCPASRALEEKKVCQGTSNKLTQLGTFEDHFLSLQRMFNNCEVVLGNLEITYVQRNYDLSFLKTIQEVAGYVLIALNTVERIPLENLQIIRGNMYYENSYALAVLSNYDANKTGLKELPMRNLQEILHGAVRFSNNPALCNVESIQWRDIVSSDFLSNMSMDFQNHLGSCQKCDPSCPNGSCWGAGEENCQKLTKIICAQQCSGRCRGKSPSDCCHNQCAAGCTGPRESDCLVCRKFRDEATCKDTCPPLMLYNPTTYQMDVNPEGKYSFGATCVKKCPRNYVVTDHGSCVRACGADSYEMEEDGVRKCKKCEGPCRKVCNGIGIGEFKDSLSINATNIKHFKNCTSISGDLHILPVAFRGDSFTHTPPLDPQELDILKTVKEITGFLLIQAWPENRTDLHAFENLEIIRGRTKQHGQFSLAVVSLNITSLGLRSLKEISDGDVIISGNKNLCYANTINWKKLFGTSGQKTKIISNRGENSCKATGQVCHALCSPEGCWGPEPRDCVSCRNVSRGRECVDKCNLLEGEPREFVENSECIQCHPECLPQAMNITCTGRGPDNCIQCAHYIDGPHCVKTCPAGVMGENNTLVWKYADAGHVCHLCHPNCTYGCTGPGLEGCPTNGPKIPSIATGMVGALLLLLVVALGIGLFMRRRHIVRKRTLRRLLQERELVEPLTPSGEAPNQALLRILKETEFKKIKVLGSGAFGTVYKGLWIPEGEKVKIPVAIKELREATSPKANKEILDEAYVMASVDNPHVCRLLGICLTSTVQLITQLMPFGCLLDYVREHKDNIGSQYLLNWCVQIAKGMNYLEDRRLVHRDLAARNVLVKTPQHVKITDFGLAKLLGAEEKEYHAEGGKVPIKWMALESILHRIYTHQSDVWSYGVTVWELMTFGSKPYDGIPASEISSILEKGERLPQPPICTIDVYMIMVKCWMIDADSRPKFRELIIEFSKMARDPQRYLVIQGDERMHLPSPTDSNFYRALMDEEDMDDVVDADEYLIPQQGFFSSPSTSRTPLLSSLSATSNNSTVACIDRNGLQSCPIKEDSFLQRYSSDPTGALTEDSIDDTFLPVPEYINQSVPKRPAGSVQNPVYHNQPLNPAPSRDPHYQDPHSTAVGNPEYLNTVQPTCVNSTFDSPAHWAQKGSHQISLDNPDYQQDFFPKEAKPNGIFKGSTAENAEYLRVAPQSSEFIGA

Q: What does the source list for `COc1cc(N2CCC(N3CCN(C)CC3)CC2)ccc1Nc1ncc(Cl)c(Nc2ccccc2P(C)(C)=O)n1` [BRIGATINIB]?
A: inhibition [1]: Active; inhibition [2]: Active; Activity [3]: Active; inhibition [4]: Active; inhibition [5]: Active; inhibition [6]: Active; Activity [7]: Active; Activity [8]: Active; Activity [9]: Active; Activity [10]: Active; Activity [11]: Non-Toxic; Activity [12]: Non-Toxic; Activity [13]: Non-Toxic; inhibition [14]: Active; inhibition [15]: Active; inhibition [16]: Active; inhibition [17]: Active; inhibition [18]: Active; inhibition [19]: Active; inhibition [20]: Active; inhibition [21]: Active; inhibition [22]: Active; inhibition [23]: Active; inhibition [24]: Tde; inhibition [25]: inactive; inhibition [26]: Active

— ChEMBL document CHEMBL5705906 (Nat Commun, 2017)
